This is an account of results in PMC3999704 (Current Chemical Genomics and Translational Medicine, 2014).

Assay type in all cases: cell-based, rat
The test system of one data set is GH3.TRE-Luc cells. Description: Cell viability assay, intracellular ATP content. The settings on record: over the range of concentrations used within the 24 h treatment, presence of 1 nM T3.
The subject of data set [1] is thyroid hormone receptor (TR). Briefly: qHTS GH3.TRE-Luc luciferase reporter gene assay, agonist mode. The settings on record: LOPAC library screen. Summed up:
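Cells were held 20 h in serum-free assay medium (DMEM:F12 with insulin, ethanolamine, selenite, apotransferrin and BSA), then detached and dispensed in 5 µl/well. After 4–5 h at 37°C, compound or DMSO was pinned in (final DMSO 0.46 or 0.92%) for 24 h. One-Glo was added, 30 min at room temperature, then luminescence read. Data were normalized to 100 nM T3 (100%) and DMSO (0%).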
In general terms: Quantitative high-throughput screening tests each substance at several concentrations.

Data set [2] concerns thyroid hormone receptor (TR). The settings on record: 24 well format, 24h, normalized to total protein values. An outline of the steps:
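GH3.TRE-Luc cells were seeded at 150,000/well in DMEM:F12 with 15 mM HEPES, 10% FBS and Pen/Strep. After 24 h the medium was changed to PCM medium for another 24 h. Cells were then exposed 24 h to ligands in 0.2% DMSO. Luciferase was read from lysed cells and cell number estimated by BCA protein assay. Duplicates per dose, ≥3 experiments.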

Turning to `O=c1[nH]cc(F)c(=O)[nH]1` [5-fluorouracil], the cytotoxicity result in the data set on GH3.TRE-Luc cells was “without apparent cytotoxicity”.

Regarding `NCCCC(=O)O` [GABA], in data set [1], the “response in this assay” value is “did not show any response”. Take `N[C@@H](Cc1cc(I)c(Oc2ccc(O)c(I)c2)c(I)c1)C(=O)O` [T3, triiodothyronine]: the “induction of the reporter gene luciferase activity” value in data set [2] is recorded as “showed the expected induction profiles”.

Consider `O=S(=O)(c1ccccc1)N(CC(F)(F)F)c1ccc(C(O)(C(F)(F)F)C(F)(F)F)cc1` [T0901317], for which, in data set [2], the “induction of the reporter gene luciferase activity” value is reported as “neither the RAR-specific ligand TTNPB nor the LXR-specific ligand T0901317 activated the reporter gene”. Same read-out and setting: in the case of `C/C(=C\c1ccc(C(=O)O)cc1)c1ccc2c(c1)C(C)(C)CCC2(C)C` [TTNPB] it was “neither the RAR-specific ligand TTNPB nor the LXR-specific ligand T0901317 activated the reporter gene”.
